Measurements as given in article PMC2873839 (Bioorganic & medicinal chemistry, 2010).
Entries after “also recorded” stand apart in the source; their conditions may differ.

System: HeLa cells
Test: Confocal microscopy of subcellular distribution / nuclear staining
Type: cell-based
Procedure, shortened: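 HeLa grown in MEM alpha with 10% FBS at 37 °C, 5% CO2, seeded at 4000 cells/well on glass bottom, adhered overnight. Test compound 10–100 μM, 37 °C for 2–19 h, in complete or serum-free medium, then HBSS rinse. Confocal: 63x/1.4 oil objective, 1.1 μm optical slice, excitation 488 nm, emission 560+ nm. Dead cells excluded by morphology; percentage with nuclear staining scored.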

Substance | subcellular distribution (10 μM, 2 h) | subcellular distribution (10 μM, 19 h, complete medium) | subcellular distribution (40 μM, 2 h) | percentage of cells with additional nuclear staining (100 μM, 4 h, complete medium) [%] | subcellular distribution (100 μM, 4 h, complete medium)
KSKKQK [Ru-KSKKQK] | only faint punctate luminescence in the cytoplasm and no nuclear staining | same result; also recorded: Punctate staining of the cytoplasm | – | – | –
PKKKRKV [Ru-PKKKRKV] | only faint punctate luminescence in the cytoplasm and no nuclear staining | same result; also recorded: Punctate staining of the cytoplasm | – | – | –
KKKK [Ru-KKKK] | – | – | only faint luminescence in the cytoplasm | 17 | brighter, punctate cytoplasmic staining; also recorded: punctate staining of the cytoplasm
